According to ChEMBL document CHEMBL4689842, “EUbOPEN Chemogenomics Library wave 1” (2021):

System: U2OS
Assay: Multiplex assay against U2OS
Type: toxicity, cell-based
Conditions: human
How it was run: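 With compound added, live cells were imaged on a CQ1 microscope at 37°C and 5% CO2; staining with Hoechst33342, BioTracker Green Microtubule Cytoskeleton Dye, MitoTracker Red and Annexin V Alexa Fluor 680 had been done at seeding. The CellPathfinder machine-learning gating scheme split cells into Hoechst high-intensity objects or normal cells, normal cells into healthy, pyknosed or fragmented nuclei, and pyknosed cells into mitotic or apoptotic. The tubulin, mitochondrial-mass and membrane-permeability phenotypes are per cents of healthy-nucleus cells.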

[1] = 12 h, 1 µM, compound concentration 1 uM, replicate 1
[2] = 12 h, 1 µM, compound concentration 1 uM, replicate 2
[3] = 12 h, 10 µM, compound concentration 10 uM, replicate 1
[4] = 12 h, 10 µM, compound concentration 10 uM, replicate 2
[5] = 24 h, 1 µM, compound concentration 1 uM, replicate 1
[6] = 24 h, 1 µM, compound concentration 1 uM, replicate 2
[7] = 24 h, 10 µM, compound concentration 10 uM, replicate 1
[8] = 24 h, 10 µM, compound concentration 10 uM, replicate 2
[9] = 48 h, 1 µM, compound concentration 1 uM, replicate 1
[10] = 48 h, 1 µM, compound concentration 1 uM, replicate 2
[11] = 48 h, 10 µM, compound concentration 10 uM, replicate 1
[12] = 48 h, 10 µM, compound concentration 10 uM, replicate 2

Structure (SMILES): CC(C)N1CCC(C)(C)c2cc(C#Cc3ccc(C(=O)O)cc3)ccc21
- Population Apoptotic (%) [1]: 30%
- Population Healthy Nuclei (%) [1]: 74%
- Population Hoechst High Intensity Objects (%) [1]: 12%
- Population Membrane Permeable-Phenotype (%) [1]: 3%
- Population Mitochondria Different-Phenotype (%) [1]: 4%
- Population Mitotic Cells (%) [1]: 70%
- Population Normal (%) [1]: 88%
- Population Pyknosed Nuclei (%) [1]: 9%
- Population Tubulin-Different-Phenotype (%) [1]: 21%
- Total Cell Count [1]: 125
- Population Apoptotic (%) [2]: 20%
- Population Fragmented Nuclei (%) [2]: 16%
- Population Healthy Nuclei (%) [2]: 75%
- Population Hoechst High Intensity Objects (%) [2]: 13%
- Population Membrane Permeable-Phenotype (%) [2]: 6%
- Population Mitochondria Different-Phenotype (%) [2]: 15%
- Population Mitotic Cells (%) [2]: 80%
- Population Normal (%) [2]: 86%
- Population Pyknosed Nuclei (%) [2]: 8%
- Population Tubulin-Different-Phenotype (%) [2]: 20%
- Total Cell Count [2]: 69
- Population Apoptotic (%) [3]: 60%
- Population Fragmented Nuclei (%) [3]: 52%
- Population Healthy Nuclei (%) [3]: 43%
- Population Hoechst High Intensity Objects (%) [3]: 54%
- Population Membrane Permeable-Phenotype (%) [3]: 8%
- Population Mitochondria Different-Phenotype (%) [3]: 8%
- Population Mitotic Cells (%) [3]: 40%
- Population Normal (%) [3]: 45%
- Population Pyknosed Nuclei (%) [3]: 4%
- Population Tubulin-Different-Phenotype (%) [3]: 13%
- Total Cell Count [3]: 542
- Population Apoptotic (%) [4]: 0%
- Population Fragmented Nuclei (%) [4]: 55%
- Population Healthy Nuclei (%) [4]: 44%
- Population Hoechst High Intensity Objects (%) [4]: 71%
- Population Membrane Permeable-Phenotype (%) [4]: 4%
- Population Mitochondria Different-Phenotype (%) [4]: 14%
- Population Mitotic Cells (%) [4]: 0%
- Population Normal (%) [4]: 28%
- Population Pyknosed Nuclei (%) [4]: 0%
- Population Tubulin-Different-Phenotype (%) [4]: 28%
- Total Cell Count [4]: 327
- Population Apoptotic (%) [5]: 54%
- Population Fragmented Nuclei (%) [5]: 11%
- Population Healthy Nuclei (%) [5]: 80%
- Population Hoechst High Intensity Objects (%) [5]: 7%
- Population Membrane Permeable-Phenotype (%) [5]: 1%
- Population Mitochondria Different-Phenotype (%) [5]: 5%
- Population Mitotic Cells (%) [5]: 45%
- Population Normal (%) [5]: 92%
- Population Pyknosed Nuclei (%) [5]: 7%
- Population Tubulin-Different-Phenotype (%) [5]: 12%
- Total Cell Count [5]: 156
- Population Apoptotic (%) [6]: 50%
- Population Fragmented Nuclei (%) [6]: 18%
- Population Healthy Nuclei (%) [6]: 76%
- Population Hoechst High Intensity Objects (%) [6]: 4%
- Population Membrane Permeable-Phenotype (%) [6]: 3%
- Population Mitochondria Different-Phenotype (%) [6]: 10%
- Population Mitotic Cells (%) [6]: 50%
- Population Normal (%) [6]: 95%
- Population Pyknosed Nuclei (%) [6]: 5%
- Population Tubulin-Different-Phenotype (%) [6]: 18%
- Total Cell Count [6]: 81
- Population Apoptotic (%) [7]: 70%
- Population Fragmented Nuclei (%) [7]: 47%
- Population Healthy Nuclei (%) [7]: 49%
- Population Hoechst High Intensity Objects (%) [7]: 48%
- Population Membrane Permeable-Phenotype (%) [7]: 4%
- Population Mitochondria Different-Phenotype (%) [7]: 6%
- Population Mitotic Cells (%) [7]: 30%
- Population Normal (%) [7]: 51%
- Population Pyknosed Nuclei (%) [7]: 3%
- Population Tubulin-Different-Phenotype (%) [7]: 14%
- Total Cell Count [7]: 566
- Population Apoptotic (%) [8]: 100%
- Population Fragmented Nuclei (%) [8]: 49%
- Population Healthy Nuclei (%) [8]: 47%
- Population Hoechst High Intensity Objects (%) [8]: 66%
- Population Membrane Permeable-Phenotype (%) [8]: 3%
- Population Mitochondria Different-Phenotype (%) [8]: 3%
- Population Mitotic Cells (%) [8]: 0%
- Population Normal (%) [8]: 33%
- Population Pyknosed Nuclei (%) [8]: 2%
- Population Tubulin-Different-Phenotype (%) [8]: 26%
- Total Cell Count [8]: 352
- Population Apoptotic (%) [9]: 25%
- Population Fragmented Nuclei (%) [9]: 6%
- Population Healthy Nuclei (%) [9]: 90%
- Population Membrane Permeable-Phenotype (%) [9]: 3%
- Population Mitochondria Different-Phenotype (%) [9]: 5%
- Population Mitotic Cells (%) [9]: 75%
- Population Pyknosed Nuclei (%) [9]: 3%
- Population Tubulin-Different-Phenotype (%) [9]: 17%
- Total Cell Count [9]: 245
- Population Apoptotic (%) [10]: 33%
- Population Fragmented Nuclei (%) [10]: 14%
- Population Healthy Nuclei (%) [10]: 83%
- Population Hoechst High Intensity Objects (%) [10]: 6%
- Population Membrane Permeable-Phenotype (%) [10]: 4%
- Population Mitochondria Different-Phenotype (%) [10]: 9%
- Population Mitotic Cells (%) [10]: 66%
- Population Normal (%) [10]: 93%
- Population Pyknosed Nuclei (%) [10]: 2%
- Population Tubulin-Different-Phenotype (%) [10]: 20%
- Total Cell Count [10]: 122
- Population Apoptotic (%) [11]: 30%
- Population Fragmented Nuclei (%) [11]: 38%
- Population Healthy Nuclei (%) [11]: 57%
- Population Hoechst High Intensity Objects (%) [11]: 38%
- Population Membrane Permeable-Phenotype (%) [11]: 1%
- Population Mitochondria Different-Phenotype (%) [11]: 10%
- Population Mitotic Cells (%) [11]: 69%
- Population Normal (%) [11]: 61%
- Population Pyknosed Nuclei (%) [11]: 3%
- Population Tubulin-Different-Phenotype (%) [11]: 12%
- Total Cell Count [11]: 653
- Population Apoptotic (%) [12]: 100%
- Population Fragmented Nuclei (%) [12]: 44%
- Population Healthy Nuclei (%) [12]: 55%
- Population Hoechst High Intensity Objects (%) [12]: 57%
- Population Membrane Permeable-Phenotype (%) [12]: 2%
- Population Mitochondria Different-Phenotype (%) [12]: 8%
- Population Mitotic Cells (%) [12]: 0%
- Population Normal (%) [12]: 42%
- Population Pyknosed Nuclei (%) [12]: 0%
- Population Tubulin-Different-Phenotype (%) [12]: 28%
- Total Cell Count [12]: 411
